In ChEMBL document CHEMBL1134529, “4-Hydroxy-5,6-dihydropyrones as inhibitors of HIV protease: the effect of heterocyclic substituents at C-6 on antiviral potency and pharmacokinetic parameters” (J Med Chem, 2001):
Values joined by “and” are separate entries in the source; they are usually repeats but may differ in a detail not shown here. Identical values can stand only once.

Assays:
[1] = test system: Human immunodeficiency virus 1; experiment: Antiviral activity in HIV infected CEM cells as effective concentration at which 50% of the cells are protected from cytopathic effect.; format: functional, organism-based; conditions: Human immunodeficiency virus 1, CCRF-CEM
Method in brief: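 HIV-IIIB-infected human lymphocyte-derived CEM cells. EC50 is the drug concentration at which 50% of cells are protected from HIV cytopathic effects. Testing was done at Southern Research Institute.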

[2] = molecular target: Human immunodeficiency virus type 1 protease (Human immunodeficiency virus 1, UniProt Q72874); experiment: HIV-1 protease inhibition.
Method in brief: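 Affinity-purified HIV-1 protease (1.5 nM final) with 40 µM peptide substrate His-Lys-Ala-Arg-Val-Leu-(p-NO2-Phe)-Glu-Ala-Nle-Ser-NH2 and 1.0% DMSO. Buffer: 80 mM MES, 160 mM NaCl, 1.0 mM DTT, 1.0 mM EDTA, 0.1% PEG 8000, pH 6.2. Incubated 60 min at 37 °C, then quenched with TFA (2% final). Products separated by reverse-phase HPLC and read at 220 nm. Percent control derived from % conversion with vs without inhibitor; IC50 then determined.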

[3] = Toxicity measured in CEM cells in the absence of virus.; format: cell-based; conditions: human, CEM cells (CCRF-CEM); read-out: TC50 (the source's name)
[4] = Compound was evaluated for pharmacokinetic parameter, half life period (T1/2); format: ADME, organism-based; conditions: in vivo
[5] = Compound was evaluated for pharmacokinetic parameter, area under curve (AUC); format: ADME; design: unit not given here
[6] = Compound was evaluated for pharmacokinetic parameter, Cmax; format: ADME, organism-based; conditions: in vivo
[7] = compound was evaluated for pharmacokinetic parameter, half life period (T1/2); format: ADME, organism-based; conditions: in vivo
Method in brief: (§1)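 Species-dependent dosing. Mice: 25 mg/kg po in 20% 0.1 N NaOH/80% 0.5% methylcellulose; values from a pool of five mice; plasma levels by HPLC. Rats: 10 mg/kg po by capsule or pH 7.4-buffered solution; average of two animals. Dogs: 10 mg/kg in saline (sodium salt) or pH 10-buffered 0.1 NaOH (free acid).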

[8] = compound was evaluated for pharmacokinetic parameter, area under curve (AUC); format: ADME; method in brief: as §1
[9] = Compound was evaluated for pharmacokinetic parameter, Cmax in rat at 10 mg/kg po; conditions: in vivo
[10] = Compound was evaluated for pharmacokinetic parameter, Tmax; format: ADME, organism-based; conditions: in vivo
[11] = compound was evaluated for pharmacokinetic parameter, Tmax; format: ADME, organism-based; conditions: in vivo; method in brief: as §1
[12] = Compound was evaluated for pharmacokinetic parameter, Cmax in rat at 25 mg/kg po; format: ADME, organism-based; design: dose 25 mg/kg, route oral; conditions: in vivo
[13] = Bioavailability; format: ADME, organism-based; conditions: eutheria, in vivo
Method in brief: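 Dogs dosed at 10 mg/kg. Vehicle was either the sodium salt in normal saline or the free acid in 0.1 NaOH buffered to pH 10, depending on compound.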

| SMILES | EC50 [1] [nM] | IC50 [2] [nM] | CC50 [3] [nM] | other results |
| --- | --- | --- | --- | --- |
| Cc1cc(SC2=C(O)OC(CCc3nc4ccccc4s3)(C(C)C)CC2=O)c(C(C)(C)C)cc1CO (stereo not given) | 1500 | 1.4 | 62000 | – |
| Cc1cc(SC2=C(O)OC(CCc3ccsc3)(C(C)C)CC2=O)c(C(C)(C)C)cc1CO (stereo not given) | 300 | 0.17 | 110000 | half-life [4]: 210 min; AUC [5]: 221; Cmax [6]: 39.6 µM; half-life [7]: 564 min; AUC [8]: 21 µg/h/mL; Cmax [9]: 11.2 µM; Tmax [10]: 30 min; Tmax [11]: 30 min |
| Cc1cc(SC2=C(O)O[C@](CCc3ccsc3)(C(C)C)CC2=O)c(C(C)(C)C)cc1CO | 120 | 0.13 | 91000 | T1/2 [7]: 690 min and 324 min; Tmax [11]: 30 min; Cmax [12]: 14.7 µM; bioavailability [13]: 88% |
| Cc1cc(SC2=C(O)OC(CCc3cscn3)(C(C)C)CC2=O)c(C(C)(C)C)cc1CO (stereo not given) | 2800 | 1.3 | 141000 | – |
| O=c1cc(-c2ccccc2)oc(O)c1Sc1ccccc1 | – | 3000 | – | – |
| Cc1cc(SC2=C(O)OC(CCC3CCCO3)(C(C)C)CC2=O)c(C(C)(C)C)cc1CO (stereo not given) | – | 5 | – | – |
| Cc1cc(SC2=C(O)OC(CCc3ccsc3CO)(C(C)C)CC2=O)c(C(C)(C)C)cc1CO (stereo not given) | 920 | 14 | 200000 | – |
| Cc1csc(CCC2(C(C)C)CC(=O)C(Sc3cc(C)c(CO)cc3C(C)(C)C)=C(O)O2)n1 (stereo not given) | 800 | 0.45 | 171000 | – |
| Cc1cc(SC2=C(O)O[C@@](CCc3ccsc3)(C(C)C)CC2=O)c(C(C)(C)C)cc1CO | 14000 | 11.5 | 95000 | – |
| Cc1nc(CCC2(C(C)C)CC(=O)C(Sc3cc(C)c(CO)cc3C(C)(C)C)=C(O)O2)cs1 (stereo not given) | 4500 | 13 | 210000 | – |
| Cc1cc(SC2=C(O)OC(CCc3ncsc3C(C)C)(C(C)C)CC2=O)c(C(C)(C)C)cc1CO (stereo not given) | 10000 | 5.8 | 52000 | – |
| Cc1cc(SC2=C(O)OC(CCc3csc(N)n3)(C(C)C)CC2=O)c(C(C)(C)C)cc1CO (stereo not given) | 3500 | 0.95 | > 200000 | – |
| Cc1cc(SC2=C(O)OC(CCc3ccccn3)(C(C)C)CC2=O)c(C(C)(C)C)cc1CO (stereo not given) | 1500 | 1.2 | 249000 | – |
| Cc1cc(SC2=C(O)O[C@](CCc3ccc(N)cc3)(C(C)C)CC2=O)c(C(C)(C)C)cc1CO | – | 0.11 | 210000 | half-life [4]: 132 min; AUC [5]: 82; Cmax [6]: 26.5 µM; half-life [7]: 222 min; Tmax [10]: 30 min; Tmax [11]: 30 min; bioavailability [13]: 33% |
| Cc1cc(SC2=C(O)OC(CCc3cscc3C)(C(C)C)CC2=O)c(C(C)(C)C)cc1CO (stereo not given) | 260 | 0.41 | 51000 | – |
| CC(=O)Nc1nc(CCC2(C(C)C)CC(=O)C(Sc3cc(C)c(CO)cc3C(C)(C)C)=C(O)O2)cs1 (stereo not given) | 23000 | 18 | 210000 | – |
| Cc1cc(SC2=C(O)OC(CCc3ccncc3)(C(C)C)CC2=O)c(C(C)(C)C)cc1CO (stereo not given) | 1500 | 1.5 | 296000 | – |
| Cc1cc(SC2=C(O)OC(CCc3nc(C(C)C)cs3)(C(C)C)CC2=O)c(C(C)(C)C)cc1CO (stereo not given) | 33000 | 14 | 84000 | – |
| Cc1cc(SC2=C(O)OC(CCc3cnc(N)nc3)(C(C)C)CC2=O)c(C(C)(C)C)cc1CO (stereo not given) | 5700 | – | > 200000 | – |
| Cc1cc(SC2=C(O)OC(CCc3ccc(CO)s3)(C(C)C)CC2=O)c(C(C)(C)C)cc1CO (stereo not given) | 2500 | 0.58 | 182000 | – |

| SMILES | EC50 [1] [nM] | IC50 [2] [nM] | CC50 [3] [nM] | other results |
| --- | --- | --- | --- | --- |
| Cc1cc(SC2=C(O)OC(CCc3cncnc3)(C(C)C)CC2=O)c(C(C)(C)C)cc1CO (stereo not given) | 1200 | 17 | > 200000 | – |
| Cc1cc(SC2=C(O)OC(CCc3scnc3C(C)C)(C(C)C)CC2=O)c(C(C)(C)C)cc1CO (stereo not given) | 1200 | 0.8 | 102000 | – |
| Cc1cc(SC2=C(O)OC(CCc3cncs3)(C(C)C)CC2=O)c(C(C)(C)C)cc1CO (stereo not given) | 1900 | 0.24 | 229000 | – |
| Cc1cc(SC2=C(O)OC(CCc3cccnc3)(C(C)C)CC2=O)c(C(C)(C)C)cc1CO (stereo not given) | – | 0.94 | – | Tmax [10]: 30 min |
| Cc1cc(SC2=C(O)OC(CCc3cccs3)(C(C)C)CC2=O)c(C(C)(C)C)cc1CO (stereo not given) | 500 | 0.35 | 81000 | – |
| Cc1cc(SC2=C(O)OC(CCc3scnc3C)(C(C)C)CC2=O)c(C(C)(C)C)cc1CO (stereo not given) | 370 | – | 164000 | Cmax [9]: 0.77 µM; Tmax [11]: 15 min |
| Cc1cnc(CCC2(C(C)C)CC(=O)C(Sc3cc(C)c(CO)cc3C(C)(C)C)=C(O)O2)s1 (stereo not given) | 1900 | 19 | 210000 | – |
| Cc1cc(SC2=C(O)OC(CCc3sccc3C)(C(C)C)CC2=O)c(C(C)(C)C)cc1CO (stereo not given) | 280 | – | 80000 | – |
| Cc1cc(SC2=C(O)OC(CCc3ccoc3)(C(C)C)CC2=O)c(C(C)(C)C)cc1CO (stereo not given) | 1000 | 0.34 | 199000 | half-life [4]: 336 min; AUC [5]: 241; Cmax [6]: 54.4 µM; Tmax [10]: 30 min |
| Cc1cc(SC2=C(O)OC(CCc3c[nH]cn3)(C(C)C)CC2=O)c(C(C)(C)C)cc1CO (stereo not given) | 89000 | 70 | 200000 | – |
| Cc1cc(SC2=C(O)OC(CCc3ccc(N)cc3)(C(C)C)CC2=O)c(C(C)(C)C)cc1CO (racemic) | 500 | 0.43 | > 100000 | half-life [4]: 132 min; AUC [5]: 42; Cmax [6]: 23 µM; Tmax [10]: 30 min |
| Cc1cc(SC2=C(O)OC(CCc3csc(C(C)C)n3)(C(C)C)CC2=O)c(C(C)(C)C)cc1CO (stereo not given) | 23000 | 1.6 | 91000 | – |
| Cc1cc(SC2=C(O)OC(CCc3c[nH]c4ccccc34)(C(C)C)CC2=O)c(C(C)(C)C)cc1CO (stereo not given) | 370 | 0.72 | 46000 | – |
| Cc1cc(SC2=C(O)OC(CCc3ncsc3C)(C(C)C)CC2=O)c(C(C)(C)C)cc1CO (stereo not given) | 1800 | 1.3 | 208000 | – |
| Cc1cc(SC2=C(O)OC(CCc3ccco3)(C(C)C)CC2=O)c(C(C)(C)C)cc1CO (stereo not given) | 750 | 0.78 | 190000 | – |
| Cc1cc(SC2=C(O)OC(CCc3ccc4[nH]ccc4c3)(C(C)C)CC2=O)c(C(C)(C)C)cc1CO (stereo not given) | 680 | 0.98 | 46000 | – |
| Cc1cc(SC2=C(O)OC(CCc3cc[nH]n3)(C(C)C)CC2=O)c(C(C)(C)C)cc1CO (stereo not given) | 5600 | 0.28 | 320000 | – |
| Cc1cc(SC2=C(O)OC(CCc3nccs3)(C(C)C)CC2=O)c(C(C)(C)C)cc1CO (stereo not given) | 700 | 0.57 | 216000 | half-life [4]: 198 min; AUC [5]: 132; Cmax [6]: 33 µM; half-life [7]: 732 min; AUC [8]: 10000 ng·h/mL; Cmax ([9]; read-out: Cmax): 2.7 µM; Tmax [10]: 30 min; Tmax [11]: 15 min |
| Cc1cc(SC2=C(O)OC(CCc3csc(CO)c3)(C(C)C)CC2=O)c(C(C)(C)C)cc1CO (stereo not given) | 18000 | 0.19 | 210000 | – |
